# Screening data: PubChem, Sanford-Burnham Center for Chemical Genomics
# Hits are enriched below; roughly 1.5% of the tested compounds scored in any of these assays.
# APJ antag – blocks the human apelin receptor APJ; P35414; inhibition, % at 20 µM; 330,000 compounds, 0.32% hits; CHO-K1 APJ beta-arrestin complementation, luminescence;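 active = inhibition above about 40% at 20 µM, limit read from the data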;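 note: cells challenged with 10 nM apelin-13 agonist together with compound; plate controls were apelin-13 plus DMSO wells for no effect and DMSO wells lacking apelin-13 for full effect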
# Target sequence (P35414 whole entry, looked up): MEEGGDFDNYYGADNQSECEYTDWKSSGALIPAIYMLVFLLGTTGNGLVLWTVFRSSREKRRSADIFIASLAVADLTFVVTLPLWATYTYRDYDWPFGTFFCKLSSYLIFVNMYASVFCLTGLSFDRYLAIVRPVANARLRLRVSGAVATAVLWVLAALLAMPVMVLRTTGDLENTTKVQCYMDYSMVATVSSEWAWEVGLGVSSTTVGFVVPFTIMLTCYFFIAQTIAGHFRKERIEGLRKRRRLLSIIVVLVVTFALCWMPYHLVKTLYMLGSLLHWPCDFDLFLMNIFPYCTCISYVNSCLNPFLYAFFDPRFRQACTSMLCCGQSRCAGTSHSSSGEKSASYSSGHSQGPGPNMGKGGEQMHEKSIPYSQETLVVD
# CXCR6 inh – blocks human CXCR6 beta-arrestin recruitment. CHO-K1 PathHunter CXCR6 beta-arrestin, luminescence. inhibition, % at 20 µM. 360,000 compounds, 0.36% hits. AID 602244; in the data active = inhibition above about 34%, passing the limit was not always enough;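 note: antagonist mode with CXCL16 agonist at 10 nM final; 0% = 10 nM CXCL16 with DMSO and 100% = unstimulated wells without agonist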
# Target sequence (O00574 whole entry, looked up): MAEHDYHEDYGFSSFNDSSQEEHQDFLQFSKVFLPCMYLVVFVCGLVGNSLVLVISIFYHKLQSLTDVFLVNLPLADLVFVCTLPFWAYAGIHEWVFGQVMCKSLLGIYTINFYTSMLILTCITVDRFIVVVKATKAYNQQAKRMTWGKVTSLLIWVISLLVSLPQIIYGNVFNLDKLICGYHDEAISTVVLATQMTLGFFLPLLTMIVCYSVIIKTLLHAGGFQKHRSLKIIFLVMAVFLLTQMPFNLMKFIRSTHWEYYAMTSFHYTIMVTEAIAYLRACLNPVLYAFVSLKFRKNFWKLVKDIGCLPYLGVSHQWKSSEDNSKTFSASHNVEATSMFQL
# CCR6 antagonist – CCR6 (human) receptor antagonism; P51684; CHO-K1 CCR6 PathHunter beta-arrestin, luminescence, CCL20-stimulated; inhibition, % at 20 µM; 340,000 compounds, 0.49% hits; AID 493098;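 active = compounds whose inhibition of the agonist-driven luminescence signal at 20 µM reaches about 50%, limit read from the data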;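 note: cells stimulated with CCL20 at 14 nM final; plate controls were DMSO with CCL20 for no effect and DMSO without agonist for full effect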
# EBI2 block – antagonists of human EBI2 receptor. EBI2 beta-arrestin recruitment, luminescence, 7a,25-OHC stimulated. inhibition, % at 5 µM. 360,000 compounds, 0.81% hits. P32249; in the data active = inhibition above about 38%;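 note: enzyme fragment complementation signal reports receptor beta-arrestin coupling in cells; 0% = agonist plus DMSO wells and 100% = wells without agonist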
# APJ ag – agonists of human APJ apelin receptor; P35414; CHO-K1 APJ PathHunter beta-arrestin, luminescence; 0% DMSO wells, 100% apelin; activation, % at 20 µM; 330,000 compounds, 0.11% hits; AID 2520;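 active = activation more than six SD over the plate average, tested at 20 µM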;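 note: 0% = DMSO alone and 100% = apelin-13 at 10 nM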
#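 Assay system: CHO-K1 cells stably expressing ProLink-tagged human APJ and arrestin–beta-gal acceptor. Compound dosing: 20 µM single point, 1% DMSO. Times: 16-18 h seeding, 90 min dark compound exposure, 60 min detection. Detection: beta-gal luminescence. Evaluation: APJ–arrestin association signal. Controls: negative DMSO alone, positive Apelin-13 at 10 nM.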
# EBI2 antag conf – EBI2 (human) antagonism, single concentration confirmation; shares compounds with EBI2 block; EBI2 beta-arrestin luminescence, 7a,25-OHC antagonism; inhibition, % at 5 µM; 2,400 compounds, 29% hits; AID 651997;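 active = inhibition of at least 50%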
# EBI2 ag – activates EBI2, counter-screen for EBI2 antagonists; shares compounds with EBI2 block; EBI2-expressing cells, agonist mode, luminescence, 60 min; 0% vehicle, 100% 7α,25-dihydroxycholesterol control; activation, % at 5 µM; 2,400 tested, under 10 active; AID 652000;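 active = activation of at least 50%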
# bGal counter – inhibits E. coli beta-galactosidase, counter-screen for EBI2 antagonists; shares compounds with EBI2 block; purified beta-galactosidase, luminescent Galacton Star, 15 min; inhibition, % at 5 µM; 2,400 compounds, 1% hits; AID 652176;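 active = replicate-average signal at least 3 plate SD below neutral wells, shown as high inhibition, flagging enzyme-inhibiting false positives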;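 note: 0% = DMSO wells with enzyme and 100% = wells lacking enzyme; higher means stronger loss of beta-gal luminescence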
# Active calls of the source: *; . = no result given.
SMILES,APJ antag,CXCR6 inh,CCR6 antagonist,EBI2 block,APJ ag,EBI2 antag conf,EBI2 ag,bGal counter
O=C(c1cc2cc(Br)ccc2[nH]1)N1CCC2(CC1)OCCO2,-5.2,-0.4,-9.2,84.2*,-1.2,66.8*,2.1,-0.6
O=C(COc1ccccc1)N1CCN(C2CCCC2)CC1,12.2,-2.9,-9.2,24.7,-1.4,.,.,.
COC(=O)C1=C(c2ccc(OCc3ccccc3)cc2)C[C@@H]2CC[C@H]1N2C(=O)NCc1ccccc1C(F)(F)F,.,7.7,.,62.9*,.,23.0,-0.6,7.1
C[C@]12CCC3C(CC[C@H]4C[C@H](O)CC[C@]34C)C1CCC2=O (some centres undefined),6.8,-1.7,10.8,-10.2,-3.2,.,.,.
COC(=O)C1=C(c2ccc(Cl)c(C(F)(F)F)c2)C[C@@H]2CC[C@H]1N2C(=O)NCCOc1ccc(OC)cc1,2.2,6.0,24.0,44.3*,-2.0,23.9,-2.4,-2.7
O=C(NC(=S)N1CC1)c1ccccc1,.,-0.4,.,6.4,.,.,.,.
CCC1(CCC(C)C)C(=O)NC(=O)N(c2ccccc2)C1=O (centres undefined),.,0.9,.,-1.0,.,.,.,.
Nc1c(C(=O)NCCN2CCOCC2)c2nc3ccccc3nc2n1Cc1ccccc1,11.9,-1.9,0.3,74.1*,-3.6,34.1,1.0,6.1
COc1ccc(OCC(=O)N2CCN(C/C=C/c3ccccc3)CC2)cc1,-5.0,-9.5,10.2,93.4*,2.2,77.2*,0.1,-7.8
CCOC(=O)[C@]12Cc3cc(OC)ccc3[C@H]1N(C)C(=O)c1ccccc12,.,8.9,.,5.7,.,.,.,.
CN1CCN(C(=O)COc2ccc3ccccc3c2)CC1,27.9,-0.2,12.8,52.9*,0.6,30.7,-0.6,-7.1
COc1ccc(N=Cc2c(O)n(Cc3cccs3)c(=O)[nH]c2=O)cc1,3.7,-7.5,2.1,30.6,-0.8,.,.,.
O=c1c(C=NCc2cccs2)c(O)n(C2CCCCC2)c(=O)n1C1CCCCC1,7.3,7.1,11.4,44.1*,6.8,2.3,-1.1,-10.1
CC12CCC3C(CC=C4CC(O)CCC43C)C1C/C(=C\c1cccc(F)c1)C2=O (centres undefined),12.9,-0.8,-17.1,46.3*,5.5,4.9,-0.4,-7.7
N#CC1c2ccccc2-n2nncc2CN1C(=O)c1ccccc1F (centres undefined),.,-5.8,.,-13.2,.,.,.,.
CSc1ccc(CN2CCN(C(=O)COc3ccc(C)cc3)CC2)cc1,-1.2,0.2,7.0,92.1*,3.6,70.5*,2.1,-4.1
Cc1ccc(OCC(=O)N2CCN(Cc3ccc4c(c3)OCO4)CC2)cc1C,0.1,-3.3,-3.1,71.2*,-3.2,57.4*,-0.3,-13.2
COc1ccc(N=Cc2c(O)n(CC3CCCO3)c(=O)[nH]c2=O)cc1 (centres undefined),-2.8,-3.8,-3.7,54.9*,-2.1,49.6,0.2,2.7
O=S(=O)(c1ccccc1)N1Cc2ccccc2-n2nncc2C1,.,3.1,.,-4.4,.,.,.,.
COc1ccc(OCC(=O)N2CCN(C3CCC(c4ccccc4)CC3)CC2)cc1 (centres undefined),16.9,5.5,5.7,85.2*,-3.4,63.4*,-0.2,-11.3
COc1ccccc1CN1CCN(C(=O)COc2ccc3ccccc3c2)CC1,-6.8,-6.1,8.8,70.2*,-14.2,46.9,4.0,2.3
COCCCn1c(N)c(C(=O)OC(C)COC)c2nc3ccccc3nc21 (centres undefined),26.8,14.5,5.4,-2.3,-3.9,.,.,.
O=c1c(C=NCCN2CCNCC2)c(O)n(C2CCCCC2)c(=O)n1C1CCCCC1,15.2,-7.0,-18.1,7.5,-1.8,.,.,.
COC(=O)C1=C(c2c(C)noc2C)C[C@@H]2CC[C@H]1N2C(=O)N1CCOCC1,9.4,-6.7,1.9,-6.9,-3.8,.,.,.
C[C@]12CC[C@@H](O)CC1=CCC1C2CC[C@]2(C)C(=O)[C@H](F)CC12 (some centres undefined),0.0,1.4,-2.6,1.2,-1.9,.,.,.
SMILES,APJ antag,CXCR6 inh,CCR6 antagonist,EBI2 block,APJ ag,EBI2 antag conf,EBI2 ag,bGal counter
C=C1C(O)[C@@H]2O[C@]3(CC[C@H](/C=C/C(C)[C@@H]4CC(C)=CC5(O[C@H](C[C@@](C)(O)C(=O)O)CCC5O)O4)O3)CC[C@H]2O[C@@H]1C(O)CC(C)[C@H]1OC2(CCCCO2)CCC1C (some centres undefined),7.5,.,16.1,.,-0.1,.,.,.
O=C(COc1ccc(Br)cc1)N1CCN(Cc2ccc3c(c2)OCO3)CC1,-7.9,-4.9,10.3,91.7*,-0.5,70.3*,-0.4,-8.8
COC(=O)C1=C(c2ccc(OCc3ccccc3)cc2)C[C@@H]2CC[C@H]1N2C(=O)NCc1ccccc1OC,.,7.9,.,21.1,.,.,.,.
CCOC(=O)[C@]12Cc3cc(Cl)ccc3[C@H]1N(C(C)C)C(=O)c1ccccc12,.,0.1,.,19.0,.,.,.,.
CCCNC(=O)N1[C@H]2CC[C@@H]1C(C(=O)OC)=C(c1ccc(Cl)c(C(F)(F)F)c1)C2,1.3,5.0,12.3,-4.2,-0.6,.,.,.
O=C(COc1ccccc1)c1cn(Cc2ccccc2)c2ccccc12,-4.6,0.1,20.5,45.6*,-1.9,26.0,-0.9,-13.9
CCC1C(c2cc(OC)c(OC)c(OC)c2)c2cc3c(cc2OC1N1CCCC1)OCO3 (centres undefined),.,5.3,25.5,5.8,.,.,.,.
C[C@]12CCC3C(CC[C@H]4C[C@H](O)CC[C@]34C)C1C[C@@H](O)[C@H]2O (some centres undefined),.,-1.7,8.3,-5.3,.,.,.,.
CCC(C)OC(=O)c1c(N)n(Cc2cccs2)c2nc3ccccc3nc12 (centres undefined),17.0,20.5,-26.9,44.4*,-4.1,39.3,-1.6,-20.8
O=C(COc1ccccc1)N1CCN(C/C=C/c2ccccc2)CC1,3.7,-1.3,-6.9,72.2*,-3.0,59.8*,0.2,-15.8
Cc1cccc(OCC(=O)N2CCN(Cc3ccc4c(c3)OCO4)CC2)c1,10.3,-1.7,10.1,26.5,-2.0,.,.,.
C[C@]12CCC3C(CC[C@H]4C[C@H](O)CC[C@]34C)C1C[C@H](O)[C@@H]2O (some centres undefined),4.8,-8.5,6.7,0.4,-2.2,.,.,.
COc1ccc(OCC(=O)N2CCN(Cc3c[nH]c4ccccc34)CC2)cc1,.,1.4,-11.2,47.5*,.,29.0,1.7,2.4
O=C(COc1ccc2ccccc2c1)N1CCN(CC2CC3C=CC2C3)CC1 (centres undefined),0.2,-7.3,2.8,84.9*,-2.6,62.6*,-0.9,-4.3
